Laboratory results as given in paper PMC4681692 (Child's nervous system : ChNS : official journal of the …, 2015).
Like-named read-outs stand apart in the source and are kept apart here.

Experiments:
[1] = system: children with recurrent central nervous system (CNS) malignancies; conditions: in vivo
[2] = Plasma pharmacokinetics of weekly MK-0752, dose 1 course 1; assay type: in vivo; conditions: human, oral, both dose levels
Procedure, shortened: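 Children with recurrent CNS tumours took oral test compound capsules once weekly at 1,000 or 1,400 mg/m2, in 28-day courses. Heparinised blood was drawn before dose 1 of course 1 and at 1, 2, 3, 6, 8 (±2), 24 (±4) and 48 h after it. Plasma drug was measured by validated LC-MS/MS and analysed non-compartmentally. β came from the last two measurable points, and t1/2 = ln(2)/β.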

[3] = system: NOTCH1 cleavage (NICD1) in PBMCs; experiment: NICD1 expression in PBMCs by Western blot; assay type: in vivo, human; conditions: for patients with NICD1 expression decreased from baseline: PBMCs
[4] = system: recurrent CNS tumors; experiment: Tumor response in phase I trial of weekly MK-0752; assay type: in vivo, human
Procedure, shortened: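 The oral test compound was given once weekly at 1,000 or 1,400 mg/m2 in 28-day courses, using a rolling-6 design. Disease was assessed at baseline, after course 2 and after every other course thereafter. Patients got up to 6 courses unless disease progressed, and those with stable disease after 6 courses could receive up to 13 more.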

[5] = system: amyloid peptide levels; conditions: animal models; cited from earlier work
[6] = cited from earlier work; for t1/2: adults
[7] = system: refractory adult solid tumors; conditions: cited from earlier work
[8] = system: NOTCH; conditions: adults, weekly administration; cited from earlier work
[9] = system: children with recurrent CNS tumors; conditions: 3-days-on/4-days-off schedule; cited from earlier work
[10] = children, 3-days-on/4-days-off schedule; cited from earlier work
[11] = system: recurrent CNS tumors; conditions: children, 3-days-on/4-days-off schedule; cited from earlier work
[12] = system: advanced breast cancer; conditions: with docetaxel, MK-0752 days 1-3, of 30 evaluable patients; cited from earlier work
[13] = system: NOTCH pathway genes; conditions: healthy adults, once weekly dosing; cited from earlier work
[14] = system: glioblastoma cell lines; conditions: combination with Akt inhibitor MK-2206, compared to monotherapy; cited from earlier work
[15] = system: platinum-resistant ovarian carcinoma xenograft model; conditions: cited from earlier work

Work on `O=C(O)CC[C@H]1CC[C@@](c2cc(F)ccc2F)(S(=O)(=O)c2ccc(Cl)cc2)CC1` [MK-0752] yielded an ALT increase ([1]; human) of 2, an AST increase ([1]; human) of 2 and an Allergic rhinitis ([1]; human) of 1. For the same molecule, the Anorexia ([1]; human) was 1, the Diarrhea ([1]; human) was 4 and the Dizziness ([1]; human) was 1. It also gave a Dry skin ([1]; human) of 1, a Fatigue ([1]; human) of 1 and a Hyperglycemia ([1]; human) of 1. The Hypermagnesemia ([1]; human) was 1, the Hypoalbuminemia ([1]; human) was 2 and the Hypokalemia ([1]; human) was 1. It also gave a Hypomagenesemia ([1]; human) of 2, a Hypophosphatemia ([1]; human) of 2 and a Hypotension ([1]; human) of 1. The “Increased Hemoglobin” value ([1]; human) was 1, the Leukopenia ([1]; human) was 2 and the Nausea ([1]; human) was 1. For the same molecule, the Vomiting ([1]; human) was 2, the “grade 4 toxicities” value ([1]; human) was “no grade 4 toxicities” and the “Non-dose-limiting grade 3 toxicities” value [1] was “lymphopenia, neutropenia, and anemia”. The “dose-limiting diarrhea and GI toxicity” value [1] was “not observed”, the half-life ([2]; median t1/2, all 10 patients) was 21.7 h and the half-life ([2]; t1/2 (range), all 10 patients) was 9.8 to 42.2 h. The “change in NICD expression in PBMCs” value ([3]; 24 hours after the higher dose (1,400 mg)) was “dose-dependent decrease”, the “patients with NICD1 expression decreased from baseline” value ([3]; 24 hours post MK-0752, 1,000 and 1,400 mg/m^2) was 6 of 7 and the “patients with NICD1 expression decreased from baseline” value ([3]; 24 hours post MK-0752, treated at 1,400 mg/m^2 (n=3)) was “all three”. The “patients with prolonged SD (6 and 10 cycles)” value ([4]; all evaluable patients, weekly schedule) was 2 of 9, the objective responses ([4]; weekly 1,000 and 1,400 mg/m^2) was “No objective responses” and the blood-brain barrier penetration [5] was “penetrate the blood-brain barrier”. The “reduction of amyloid peptide levels” value [5] was 50%, the Cmax ([6]; adults receiving 1,800 mg (~1,040 mg/m^2) weekly) was 84.2 µg/mL and the t1/2 ([6]; weekly 1,800 mg (~1,040 mg/m^2)) was 13.8 h. The t1/2 ([6]; weekly 2,400 mg (~1,400 mg/m^2)) was 16.2 h, the “duration of CR” value ([7]; one adult patient with anaplastic astrocytoma, 1,800 mg once weekly) was > 1 year and the “duration of SD” value ([7]; one adult patient with glioblastoma multiforme, 4,200 mg once weekly) was > 1 year. The “dose achieving target inhibition” value [8] was 3,200 mg, the “dose-limiting toxicity preventing dose escalation beyond 260 mg/m^2” value [9] was “dose-limiting elevations of AST and ALT” and the well-tolerated dose [9] was 260 mg/m^2. For the same molecule, the t1/2 [10] was 11.4 h, the “evaluable patients with prolonged SD (3 and 4 cycles)” value [11] was 2 of 17 and the “patients with PR” value [12] was 9. For the same molecule, the “patients with SD” value [12] was 11 and the “duration of decreased expression of NOTCH pathway genes” value [13] was “at least 96 hours”.

In the case of `O=S1(=O)N[C@@]2(CN1CC(F)(F)F)[C@@H]1CC[C@H]2Cc2ccc(/C=C/CN3CCC(C(F)(F)F)CC3)cc2C1` [MRK003], the “effect of combination on migratory and invasive potential of glioblastoma” value [14] is listed as “synergistic inhibition” and the “combination effect with paclitaxel” value [15] is listed as “synergy”.
